Assay results published in paper PMC11261800 (Heliyon, 2024).

Test system: HFF-1 cells
Test: SA-β-gal activity in D-gal-induced premature aging of HFF-1 cells
Format: cell-based, human
Details: 500 μg/mL
Method in brief: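 HFF-1 fibroblasts were seeded at 2 × 10^4 cells/well and cultured for 24 h. Growth medium was replaced for 72 h with test sample solution containing D-gal at 20 mg/mL final. SA-β-gal activity was detected by X-gal staining, and blue positive cells were viewed by microscopy and counted against the D-gal-injured and blank control groups.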

N[C@@H](CCC(=O)N[C@@H](CS)C(=O)NCC(=O)O)C(=O)O [GSH]
decrease of SA-β-gal positive staining rate compared with the D-gal group: 50.61%
